Reference: paper PMC4535690 (Angewandte Chemie (International ed. in English), 2015)
Where a SMILES comes first, the peptide text is derived from it. The star is where a group is joined. Acetyl(thymin-1-yl) = Cc1cn(CC(=O)*)c(=O)[nH]c1=O; Adenin9ylacetyl = Nc1ncnc2c1ncn2CC(=O)*

Assays:
HeLa cells = assay: Biocompatibility; format: cell-based; conditions: 3 days incubation, single nucleopeptide (Figures S11 and S12)
How it was run: (§1)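 Nucleopeptides were tested singly and as two-component heterodimer mixtures. HeLa cells (24 h doubling time) were incubated for 3 days, and PC12 cells (92 h doubling time) for 7 days. Viability was then assessed as a measure of biocompatibility.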

PC12 cells = assay: Biocompatibility; format: cell-based; conditions: 7 days incubation (Figures S10, S11 and S12)
How it was run: as §1

proteinase K = proteinase K (Parengyodontium album, UniProt P06873); assay: Proteolytic stability on incubation with proteinase K; format: in vitro ADME; conditions: single component, 0.2 mg/mL in HEPES buffer pH 7.4; proteinase K 3.2 U/mL; 24 h at 37 °C (Figure 3A; KTTPV Figure S9)
proteinase K, sequence (P06873 106-384, species assumed): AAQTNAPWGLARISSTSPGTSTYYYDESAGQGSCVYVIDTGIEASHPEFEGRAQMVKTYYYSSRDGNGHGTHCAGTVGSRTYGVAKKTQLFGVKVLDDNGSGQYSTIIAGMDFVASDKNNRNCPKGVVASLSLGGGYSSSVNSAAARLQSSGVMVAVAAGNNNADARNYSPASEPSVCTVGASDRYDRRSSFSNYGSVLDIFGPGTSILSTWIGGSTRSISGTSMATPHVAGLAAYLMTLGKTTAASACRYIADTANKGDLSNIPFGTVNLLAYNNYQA

| Compound | Toxicity to HeLa cells (HeLa cells) | Toxicity / inhibition of proliferation of PC12 cells (PC12 cells) | Compound remained after incubating with proteinase K (proteinase K) |
| --- | --- | --- | --- |
| Cc1cn(CC(=O)N[C@@H](CCCCN)C(=O)N[C@H](C(=O)N[C@H](C(=O)N2CCC[C@H]2C(=O)N[C@H](C(=O)O)C(C)C)[C@@H](C)O)[C@@H](C)O)c(=O)[nH]c1=O [compound 1] ({Acetyl(thymin-1-yl)}-KTTPV-OH; N-terminus and C-terminus assumed) | no toxicity | no toxicity |  |
| CC(C)[C@H](NC(=O)[C@@H]1CCCN1C(=O)[C@@H](NC(=O)[C@@H](NC(=O)[C@H](CCCCN)NC(=O)Cn1cnc2c(N)ncnc21)[C@@H](C)O)[C@@H](C)O)C(=O)O [compound 2] (Adenin9ylacetyl-KTTPV-OH; N-terminus and C-terminus assumed) | no toxicity | no toxicity |  |
| LGFNI [compound 3] | no toxicity | no toxicity | hydrolyzes completely |
